# Assay results gathered from unrelated publications.
# Compare with care: the assays were run in different laboratories.
# FLT3: Receptor-type tyrosine-protein kinase FLT3 (FLT3, Homo sapiens, UniProt P36888)
# MTNR1A: Melatonin receptor type 1A (MTNR1A, Homo sapiens, UniProt P48039)
Structure (SMILES),target,observed,action,method,notes,endpoint,result
Cc1cc2nc3c(=O)[nH]c(=O)nc-3n(C[C@H](O)[C@H](O)[C@H](O)COP(=O)(O)OP(=O)(O)OC[C@H]3O[C@@H](n4cnc5c(N)ncnc54)[C@H](O)[C@@H]3O)c2cc1C,"Annexin A7 (Homo sapiens, UniProt P20073)",binding,,,lysate,Kd,30 nM
CC(C)Nc1ccnc(Nc2cccc(-c3cnccn3)c2)n1,FLT3,enzyme activity,inhibitor,,,IC50,11 nM
CCc1ccc2scc(CCNC(C)=O)c2c1,MTNR1A,β-arrestin recruitment,agonist,,,EC50,12 nM
c1ccc(-c2cccc(Nc3nccc(NC4CCCCC4)n3)c2)nc1,FLT3,enzyme activity,inhibitor,,,IC50,1710 nM
COC(=O)c1ccc(CSc2nnc(C3CC3)[nH]2)cc1,MTNR1A,cAMP,agonist,luciferase,,EC50,777 nM
Cc1cc(Nc2cc3ncccc3c(N[C@@H]3C[C@H]4CC[C@@H](C3)N4CCC#N)n2)n[nH]1,FLT3,binding,,competition with immobilised ligand,,Kd,40 nM
COc1cc2c(CCNC(C)=O)c[nH]c2cc1I,MTNR1A,GTPγS binding,agonist,radiometric,cell membranes,EC50,10 nM
COc1ccc(Br)c(CNc2cccnc2)c1,MTNR1A,cell-free assay,,,,Ki,347 nM
COc1ccc2ncn(CCNC(C)=O)c2c1,MTNR1A,cAMP,agonist,TR-FRET,,EC50,1120 nM
COc1ccc(CN(C)C(=O)c2cc(F)c[nH]2)cc1O,MTNR1A,cAMP,agonist,luciferase,,EC50,21.1 nM
NC(=O)c1ccc(Nc2nccc(NC3CCCCC3)n2)cc1,FLT3,enzyme activity,inhibitor,,,IC50,14 nM
Cc1cnc(-c2ccc(-c3ccc(NC(=O)Nc4c(F)cc(F)cc4F)cc3F)c3c2C(=O)NC3)[nH]1,"Tyrosine-protein kinase receptor Tie-1 (TIE1, Homo sapiens, UniProt P35590)",binding,,competition with immobilised ligand,,Kd,18 nM
